From ChEMBL document CHEMBL3228038 (J Med Chem, 1979)
Calls of active or inactive are those of the source. The calls are words filed in the database; no cut-off is given here.

What was measured:
[1] = tested on: Mus musculus; experiment: Toxicity in icv dosed Swiss Webster mouse assessed as change in tail flick latency; assay type: organism-based; conditions: in vivo, icv_or_intrathecal
Summary of the method: (§1)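 Male Swiss Webster mice, 20-25 g, observed after icv injection in 4 µL saline. Recorded: lethality and preceding tonic convulsions within 1.5 h, lethargy, startle reflex to hand clap, locomotor activity, and tail-flick latency.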

[2] = tested on: Mus musculus; experiment: Toxicity in icv dosed Swiss Webster mouse assessed as decrease in locomotor activity; assay type: organism-based; conditions: in vivo, icv_or_intrathecal; summary of the method: as §1
[3] = tested on: Mus musculus; experiment: Toxicity in Swiss Webster mouse assessed as mortality at 2.4 nmol, icv; assay type: organism-based; conditions: in vivo, icv_or_intrathecal; summary of the method: as §1
[4] = tested on: Mus musculus; experiment: Toxicity in Swiss Webster mouse assessed as lethality at 4.8 nmol, icv after 1.5 hrs; assay type: organism-based; conditions: in vivo, icv_or_intrathecal; summary of the method: as §1
[5] = tested on: Mus musculus; experiment: Toxicity in icv dosed Swiss Webster mouse assessed as lethargic behavior; assay type: organism-based; conditions: in vivo, icv_or_intrathecal; summary of the method: as §1
[6] = tested on: Mus musculus; experiment: Toxicity in icv dosed Swiss Webster mouse assessed as suppression of startle reflex to loud and abrupt auditory stimulus; assay type: organism-based; conditions: in vivo, icv_or_intrathecal; summary of the method: as §1
[7] = tested on: Mus musculus; experiment: Toxicity in Swiss Webster mouse assessed as tonic convulsions at 4.8 nmol, icv; assay type: organism-based; conditions: in vivo, icv_or_intrathecal; summary of the method: as §1
[8] = tested on: Mus musculus; experiment: Toxicity in Swiss Webster mouse assessed as lethargic behavior at 4 nmol, icv; assay type: organism-based; conditions: in vivo, icv_or_intrathecal; summary of the method: as §1
[9] = tested on: Mus musculus; experiment: Inhibition of morphine-induced analgesia in Swiss Webster mouse assessed as change in morphine ED50 at 2.4 nmol, icv after 2 hrs by tail flick test; assay type: functional, organism-based
[10] = tested on: Mus musculus; experiment: Analgesic activity in Swiss Webster mouse at 4 nmol, icv after 10 to 120 mins by tail flick test; assay type: functional, organism-based
Summary of the method: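 Male Swiss Webster mice, 20-25 g. Compound given icv in 4 µL saline (working solution from ethanol/0.05 N HCl stock, evaporated under nitrogen). Agonist activity read by modified D'Amour-Smith tail-flick at intervals out to 2 h post-injection. Saline icv controls given in the same volume.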

[11] = tested on: Mus musculus; experiment: Effect on development of dependence to morphine in Swiss Webster mouse assessed as increase in naloxone ED50 for eliciting withdrawal jumping at 0.24 nmol, icv after 72 hrs relative to control; assay type: functional, organism-based
Summary of the method: (§2)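 Male Swiss Webster mice, 20-25 g. Given icv injection (4 µL saline vehicle) immediately after sc implantation of a 50 mg morphine or placebo pellet. At 24 and 72 h, naloxone given sc (10 mL/kg saline) and ED50 taken for precipitated withdrawal jumping (Way method). Groups of 4-5 mice per ED50.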

[12] = tested on: Mus musculus; experiment: Effect on development of dependence to morphine in Swiss Webster mouse assessed as increase in naloxone ED50 for eliciting withdrawal jumping at 0.24 nmol, icv after 24 hrs relative to control; assay type: functional, organism-based; summary of the method: as §2

Oc1ccc2c3c1O[C@H]1[C@H](N(CCCl)CCCl)CC[C@@]4(O)[C@@H](C2)N(CC2CC2)CC[C@]314
Activity [1]: Non-toxic
Activity [2]: Toxic
Activity [3]: Toxic
Activity [4]: Toxic
Activity [5]: Toxic
Activity [6]: Non-toxic
Activity [7]: Toxic

O=C(O)CCCc1ccc(N(CCCl)CCCl)cc1 [CHLORAMBUCIL]
Activity [8]: Toxic
Activity [1]: Non-toxic
Activity [2]: Toxic
inhibition [9]: inactive
Activity [10]: inactive
Activity [6]: Non-toxic

O=C1CC[C@@]2(O)[C@H]3Cc4ccc(O)c5c4[C@@]2(CCN3CC2CC2)[C@H]1O5
Activity [11]: inactive
inhibition [9]: inactive
Activity [12]: inactive
